Measurements reported in ChEMBL document CHEMBL4689842, “EUbOPEN Chemogenomics Library wave 1” (2021).
Where “and” joins values, the source holds several entries; their conditions need not be identical. Equal entries are not always repeated.

Assays:
Assay type in all cases: toxicity, cell-based
HEK-293T [1] = assay: Multiplex assay against HEK293T; details: human;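 for Population Tubulin-Different-Phenotype (%): share of the cells with healthy nuclei that show this phenotype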
Outline: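 Hoechst33342, BioTracker Green Microtubule Cytoskeleton Dye, MitoTracker Red and Annexin V Alexa Fluor 680 were added to live cells at seeding, and imaging on a CQ1 microscope at 37°C and 5% CO2 followed compound addition. Gating by CellPathfinder machine learning separated cells into Hoechst high-intensity objects or normal cells, then normal cells into healthy, pyknosed or fragmented nuclei, then pyknosed cells into mitotic or apoptotic. Per cents of healthy-nucleus cells are reported for the tubulin, mitochondrial-mass and membrane-permeability phenotypes.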

Fibroblast = assay: Incucyte cell viability with human fibroblast; details: 10 µM, compound concentration 10 uM; note: filed as whole numbers so only -1 and 0 and 1 occur
HEK-293T [2] = assay: Incucyte cell viability with HEK293T; details: human, 10 µM, compound concentration 10 uM; note: filed as whole numbers so only -1 and 0 and 1 occur
[3] = 12 h, 1 µM, compound concentration 1 uM, replicate 1
[4] = 12 h, 1 µM, compound concentration 1 uM, replicate 2
[5] = 12 h, 10 µM, compound concentration 10 uM, replicate 1
[6] = 12 h, 10 µM, compound concentration 10 uM, replicate 2
[7] = 24 h, 1 µM, compound concentration 1 uM, replicate 1
[8] = 24 h, 1 µM, compound concentration 1 uM, replicate 2
[9] = 24 h, 10 µM, compound concentration 10 uM, replicate 1
[10] = 24 h, 10 µM, compound concentration 10 uM, replicate 2
[11] = 48 h, 10 µM, compound concentration 10 uM, replicate 1
[12] = 48 h, 10 µM, compound concentration 10 uM, replicate 2
[13] = 0 h, replicate number 1, timepoint 0 hours
[14] = 18 h, replicate number 1, timepoint 18 hours
[15] = 24 h, replicate number 1, timepoint 24 hours

`Cc1c(Nc2ccc(S(=O)(=O)N3CCN(C)CC3)cc2F)nc2ccc(-c3cnn(C4CC4)c3)cn2c1=O` was tested, and the “Population Apoptotic (%)” value (HEK-293T [1]; [3]) was 19%, the “Population Fragmented Nuclei (%)” value (HEK-293T [1]; [3]) was 13% and the “Population Healthy Nuclei (%)” value (HEK-293T [1]; [3]) was 67%. The “Population Hoechst High Intensity Objects (%)” value (HEK-293T [1]; [3]) was 9%, the “Population Membrane Permeable-Phenotype (%)” value (HEK-293T [1]; [3]) was 4% and the “Population Mitochondria Different-Phenotype (%)” value (HEK-293T [1]; [3]) was 6%. For the same compound, the “Population Mitotic Cells (%)” value (HEK-293T [1]; [3]) was 80%, the “Population Normal (%)” value (HEK-293T [1]; [3]) was 90% and the “Population Pyknosed Nuclei (%)” value (HEK-293T [1]; [3]) was 18%. The “Population Tubulin-Different-Phenotype (%)” value (HEK-293T [1]; [3]) was 6%, the “Total Cell Count” value (HEK-293T [1]; [3]) was 755 and the “Population Apoptotic (%)” value (HEK-293T [1]; [4]) was 10%. The “Population Fragmented Nuclei (%)” value (HEK-293T [1]; [4]) was 7%, the “Population Healthy Nuclei (%)” value (HEK-293T [1]; [4]) was 87% and the “Population Hoechst High Intensity Objects (%)” value (HEK-293T [1]; [4]) was 2%. For the same compound, the “Population Membrane Permeable-Phenotype (%)” value (HEK-293T [1]; [4]) was 2%, the “Population Mitochondria Different-Phenotype (%)” value (HEK-293T [1]; [4]) was 9% and the “Population Mitotic Cells (%)” value (HEK-293T [1]; [4]) was 89%. The “Population Normal (%)” value (HEK-293T [1]; [4]) was 97%, the “Population Pyknosed Nuclei (%)” value (HEK-293T [1]; [4]) was 4% and the “Population Tubulin-Different-Phenotype (%)” value (HEK-293T [1]; [4]) was 10%. For the same compound, the “Total Cell Count” value (HEK-293T [1]; [4]) was 1860, the “Population Apoptotic (%)” value (HEK-293T [1]; [5]) was 43% and 17% and the “Population Fragmented Nuclei (%)” value (HEK-293T [1]; [5]) was 44% and 17%. The “Population Healthy Nuclei (%)” value (HEK-293T [1]; [5]) was 37% and 61%, the “Population Hoechst High Intensity Objects (%)” value (HEK-293T [1]; [5]) was 45% and 18% and the “Population Membrane Permeable-Phenotype (%)” value (HEK-293T [1]; [5]) was 2% and 7%. The “Population Mitotic Cells (%)” value (HEK-293T [1]; [5]) was 56% and 82%, the “Population Normal (%)” value (HEK-293T [1]; [5]) was 54% and 81% and the “Population Pyknosed Nuclei (%)” value (HEK-293T [1]; [5]) was 18% and 20%. The “Population Tubulin-Different-Phenotype (%)” value (HEK-293T [1]; [5]) was 40% and 15%, the “Total Cell Count” value (HEK-293T [1]; [5]) was 1012 and 786 and the “Population Apoptotic (%)” value (HEK-293T [1]; [6]) was 16% and 6%. For the same compound, the “Population Fragmented Nuclei (%)” value (HEK-293T [1]; [6]) was 14% and 9%, the “Population Healthy Nuclei (%)” value (HEK-293T [1]; [6]) was 32% and 84% and the “Population Hoechst High Intensity Objects (%)” value (HEK-293T [1]; [6]) was 22% and 9%. The “Population Membrane Permeable-Phenotype (%)” value (HEK-293T [1]; [6]) was 4% and 8%, the “Population Mitotic Cells (%)” value (HEK-293T [1]; [6]) was 83% and 93% and the “Population Normal (%)” value (HEK-293T [1]; [6]) was 77% and 90%. For the same compound, the “Population Tubulin-Different-Phenotype (%)” value (HEK-293T [1]; [6]) was 64% and 33%, the “Population Apoptotic (%)” value (HEK-293T [1]; [7]) was 15% and the “Population Fragmented Nuclei (%)” value (HEK-293T [1]; [7]) was 11%. The “Population Healthy Nuclei (%)” value (HEK-293T [1]; [7]) was 77%, the “Population Hoechst High Intensity Objects (%)” value (HEK-293T [1]; [7]) was 5% and the “Population Membrane Permeable-Phenotype (%)” value (HEK-293T [1]; [7]) was 8%. For the same compound, the “Population Mitochondria Different-Phenotype (%)” value (HEK-293T [1]; [7]) was 4%, the “Population Mitotic Cells (%)” value (HEK-293T [1]; [7]) was 84% and the “Population Normal (%)” value (HEK-293T [1]; [7]) was 94%. For the same compound, the “Population Pyknosed Nuclei (%)” value (HEK-293T [1]; [7]) was 10%, the “Population Tubulin-Different-Phenotype (%)” value (HEK-293T [1]; [7]) was 10% and the “Total Cell Count” value (HEK-293T [1]; [7]) was 923. For the same compound, the “Population Apoptotic (%)” value (HEK-293T [1]; [8]) was 1%, the “Population Fragmented Nuclei (%)” value (HEK-293T [1]; [8]) was 23% and the “Population Healthy Nuclei (%)” value (HEK-293T [1]; [8]) was 74%. The “Population Hoechst High Intensity Objects (%)” value (HEK-293T [1]; [8]) was 2%, the “Population Membrane Permeable-Phenotype (%)” value (HEK-293T [1]; [8]) was 7% and the “Population Mitochondria Different-Phenotype (%)” value (HEK-293T [1]; [8]) was 2%. For the same compound, the “Population Mitotic Cells (%)” value (HEK-293T [1]; [8]) was 98%, the “Population Normal (%)” value (HEK-293T [1]; [8]) was 97% and the “Population Pyknosed Nuclei (%)” value (HEK-293T [1]; [8]) was 1%. The “Population Tubulin-Different-Phenotype (%)” value (HEK-293T [1]; [8]) was 14%, the “Total Cell Count” value (HEK-293T [1]; [8]) was 3127 and the “Population Apoptotic (%)” value (HEK-293T [1]; [9]) was 41%. The “Population Healthy Nuclei (%)” value (HEK-293T [1]; [9]) was 39% and 75%, the “Population Membrane Permeable-Phenotype (%)” value (HEK-293T [1]; [9]) was 8% and the “Population Mitotic Cells (%)” value (HEK-293T [1]; [9]) was 58% and 76%. The “Population Normal (%)” value (HEK-293T [1]; [9]) was 56% and 86%, the “Population Pyknosed Nuclei (%)” value (HEK-293T [1]; [9]) was 16% and 12% and the “Population Tubulin-Different-Phenotype (%)” value (HEK-293T [1]; [9]) was 51% and 32%. The “Total Cell Count” value (HEK-293T [1]; [9]) was 1052 and 818, the “Population Fragmented Nuclei (%)” value (HEK-293T [1]; [10]) was 11% and 14% and the “Population Healthy Nuclei (%)” value (HEK-293T [1]; [10]) was 42% and 80%. For the same compound, the “Population Mitotic Cells (%)” value (HEK-293T [1]; [10]) was 77% and 93%, the “Population Normal (%)” value (HEK-293T [1]; [10]) was 75% and 92% and the “Population Tubulin-Different-Phenotype (%)” value (HEK-293T [1]; [10]) was 64% and 49%. The “Population Apoptotic (%)” value (HEK-293T [1]; [11]) was 44%, the “Population Fragmented Nuclei (%)” value (HEK-293T [1]; [11]) was 37% and the “Population Healthy Nuclei (%)” value (HEK-293T [1]; [11]) was 47%. For the same compound, the “Population Hoechst High Intensity Objects (%)” value (HEK-293T [1]; [11]) was 40%, the “Population Membrane Permeable-Phenotype (%)” value (HEK-293T [1]; [11]) was 5% and the “Population Mitochondria Different-Phenotype (%)” value (HEK-293T [1]; [11]) was 35%. For the same compound, the “Population Mitotic Cells (%)” value (HEK-293T [1]; [11]) was 55%, the “Population Normal (%)” value (HEK-293T [1]; [11]) was 59% and the “Population Pyknosed Nuclei (%)” value (HEK-293T [1]; [11]) was 14%. The “Population Tubulin-Different-Phenotype (%)” value (HEK-293T [1]; [11]) was 58%, the “Total Cell Count” value (HEK-293T [1]; [11]) was 1023 and the “Population Apoptotic (%)” value (HEK-293T [1]; [12]) was 26%. The “Population Fragmented Nuclei (%)” value (HEK-293T [1]; [12]) was 12%, the “Population Healthy Nuclei (%)” value (HEK-293T [1]; [12]) was 61% and the “Population Hoechst High Intensity Objects (%)” value (HEK-293T [1]; [12]) was 19%. For the same compound, the “Population Membrane Permeable-Phenotype (%)” value (HEK-293T [1]; [12]) was 12%, the “Population Mitotic Cells (%)” value (HEK-293T [1]; [12]) was 73% and the “Population Normal (%)” value (HEK-293T [1]; [12]) was 80%. The “Population Pyknosed Nuclei (%)” value (HEK-293T [1]; [12]) was 25%, the “Population Tubulin-Different-Phenotype (%)” value (HEK-293T [1]; [12]) was 69% and the “Total Cell Count” value (HEK-293T [1]; [12]) was 372. The “Growth Rate” value (Fibroblast; [13]) was 0, the “Growth Rate” value (Fibroblast; 12 h, replicate number 1, timepoint 12 hours) was 1 and the “Growth Rate” value (Fibroblast; [14]) was 1. For the same compound, the “Growth Rate” value (Fibroblast; [15]) was 1, the “Growth Rate” value (HEK-293T [2]; [13]) was 1 and the “Growth Rate” value (HEK-293T [2]; 6 h, replicate number 1, timepoint 6 hours) was 0. For the same compound, the “Growth Rate” value (HEK-293T [2]; 12 h, replicate number 2, timepoint 12 hours) was 1, the “Growth Rate” value (HEK-293T [2]; [14]) was 1 and the “Growth Rate” value (HEK-293T [2]; [15]) was 1.
